In ChEMBL document CHEMBL4373642, “Fluoroquinolone-derived fluorescent probes for studies of bacterial penetration and efflux” (Medchemcomm, 2019):
Values after ≈ are worked out from the molar mass of the structure shown.

Tests used:
Enterococcus faecium = assay: Antibacterial activity against Enterococcus faecium ATCC 35667 assessed as reduction in bacterial growth incubated for 18 to 24 hrs by broth microdilution method; assay type: functional
In short: (§1)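 Bacteria grown overnight in cation-adjusted Mueller Hinton broth (CAMHB) at 37 °C, diluted 50-fold and grown 1.5–3 h to mid-log, then inoculated at 5×10^5 CFU mL^-1. Two-fold serial dilutions gave final 0.0039–64 μg mL^-1, plated in duplicate. Incubated 37 °C for 18–24 h. MIC was the lowest concentration with no visible growth (n ≥ 3).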

Acinetobacter baumannii = assay: Antibacterial activity against Acinetobacter baumannii ATCC 19606 assessed as reduction in bacterial growth incubated for 18 to 24 hrs by broth microdilution method; assay type: functional; details: ATCC 19606 = CIP 70.34 = JCM 6841; in short: as §1
Bacillus subtilis = assay: Antibacterial activity against Bacillus subtilis ATCC 6051 assessed as reduction in bacterial growth incubated for 18 to 24 hrs by broth microdilution method; assay type: functional; in short: as §1
Staphylococcus aureus = assay: Antibacterial activity against Staphylococcus aureus ATCC 25923 assessed as reduction in bacterial growth incubated for 18 to 24 hrs by broth microdilution method; assay type: functional; in short: as §1
Klebsiella pneumoniae = assay: Antibacterial activity against Klebsiella pneumoniae ATCC 13883 assessed as reduction in bacterial growth incubated for 18 to 24 hrs by broth microdilution method; assay type: functional; in short: as §1
Escherichia coli [1] = assay: Antibacterial activity against Escherichia coli MB5746 harbouring lpxC and tolC double mutant assessed as reduction in bacterial growth incubated for 18 to 24 hrs by broth microdilution method; assay type: functional
In short: (§2)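 Broth microdilution in cation-adjusted Mueller Hinton broth. Overnight 37 °C cultures were diluted 50-fold and grown 1.5–3 h to mid-log, then seeded at 5×10^5 CFU mL^-1. Compounds were two-fold serially diluted, final range 0.0039–64 μg mL^-1, in duplicate. Plates were incubated at 37 °C for 18–24 h.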

Escherichia coli [2] = assay: Antibacterial activity against Escherichia coli MB5747 harbouring tolC mutant assessed as reduction in bacterial growth incubated for 18 to 24 hrs by broth microdilution method; assay type: functional; in short: as §2
Escherichia coli [3] = assay: Antibacterial activity against Escherichia coli MB4902 harbouring lpxC mutant assessed as reduction in bacterial growth incubated for 18 to 24 hrs by broth microdilution method; assay type: functional; in short: as §2
Pseudomonas aeruginosa [4] = assay: Antibacterial activity against Pseudomonas aeruginosa ATCC 27853 assessed as reduction in bacterial growth incubated for 18 to 24 hrs by broth microdilution method; assay type: functional
In short: (§3)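 Bacteria grown overnight in cation-adjusted Mueller Hinton broth (CAMHB) at 37 °C, diluted 50-fold and grown 1.5–3 h to mid-log, then inoculated at 5×10^5 CFU mL^-1. Two-fold serial dilutions gave final 0.0039–64 μg mL^-1, plated in duplicate. Incubated 37 °C for 18–24 h.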

Escherichia coli [5] = assay: Antibacterial activity against Escherichia coli ATCC 25922 assessed as reduction in bacterial growth incubated for 18 to 24 hrs by broth microdilution method; assay type: functional; in short: as §3
Pseudomonas aeruginosa [6] = assay: Antibacterial activity against Pseudomonas aeruginosa PAO750 PAO397 harbouring delta efflux pump mutant assessed as reduction in bacterial growth incubated for 18 to 24 hrs by broth microdilution method; assay type: functional; in short: as §2
[7] = Drug uptake in Staphylococcus aureus incubated for 30 to 45 mins by Hoechst 33342 and Syto9 staining based confocal microscopy; assay type: ADME
In short: (§4)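 Colonies from LB agar were grown overnight in CAMHB at 37 °C, diluted ~40-fold and grown to OD600 0.4–0.6. Cells were pelleted, washed in HBSS and incubated with probe (50–100 μM) in HBSS at 37 °C for 30–45 min. […] were stained with Hoechst 33342 (5 μg mL^-1) or Syto-9 (10 μM) for 20 min, and membranes with FM4-64FX (5 μg mL^-1) for 5 min on ice. Samples were mounted and imaged by confocal microscopy.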

[8] = Drug uptake in Escherichia coli AG102 incubated for 30 to 45 mins by Hoechst 33342 and Syto9 staining based confocal microscopy; assay type: ADME; in short: as §4
[9] = Drug uptake in Escherichia coli AG102 incubated for 30 to 45 mins in presence of CCCP by Hoechst 33342 and Syto9 staining based confocal microscopy; assay type: ADME; in short: as §4

Structure (SMILES) | MIC (Enterococcus faecium) [µg/mL] | MIC (Acinetobacter baumannii) [µg/mL] | MIC (Bacillus subtilis) [µg/mL] | MIC (Staphylococcus aureus) [µg/mL] | MIC (Klebsiella pneumoniae) [µg/mL] | MIC (Escherichia coli [1]) [µg/mL] | MIC (Escherichia coli [2]) [µg/mL] | MIC (Escherichia coli [3]) [µg/mL] | MIC (Pseudomonas aeruginosa [4]) [µg/mL] | MIC (Escherichia coli [5]) [µg/mL] | MIC (Pseudomonas aeruginosa [6]) [µg/mL] | Drug uptake [7] | Drug uptake [8] | Drug uptake [9]
O=C(O)c1cn(C2CC2)c2cc(N3CCNCC3)c(F)cc2c1=O [CIPROFLOXACIN] | 1 to 8 (≈ 3.02 to 24.1 µM) | 0.5 to 1 (≈ 1.51 to 3.02 µM) | 0.06 to 0.313 (≈ 0.181 to 0.945 µM) | 0.125 to 0.5 (≈ 0.377 to 1.51 µM) | 0.015 to 0.06 (≈ 0.0453 to 0.181 µM) | – | – | – | – | – | – | – | – | –
[N-]=[N+]=NCCCN1CCN(c2cc3c(cc2F)c(=O)c(C(=O)O)cn3C2CC2)CC1 | 16 to 64 (≈ 38.6 to 154 µM) | 0.25 to 0.5 (≈ 0.603 to 1.21 µM) | 0.06 to 0.25 (≈ 0.145 to 0.603 µM) | 0.25 (≈ 0.603 µM) | 0.125 to 0.25 (≈ 0.302 to 0.603 µM) | 0.25 to 1 (≈ 0.603 to 2.41 µM) | 0.25 to 1 (≈ 0.603 to 2.41 µM) | 0.25 to 1 (≈ 0.603 to 2.41 µM) | 8 to 64 (≈ 19.3 to 154 µM) | 0.06 to 0.25 (≈ 0.145 to 0.603 µM) | 32 to 64 (≈ 77.2 to 154 µM) | – | – | –
CN(C)c1ccc2c(CC(=O)NCc3cn(CCCN4CCN(c5cc6c(cc5F)c(=O)c(C(=O)O)cn6C5CC5)CC4)nn3)cc(=O)oc2c1 | 32 to 64 (≈ 45.8 to 91.6 µM) | 32 (≈ 45.8 µM) | 4 (≈ 5.72 µM) | 16 (≈ 22.9 µM) | 4 to 32 (≈ 5.72 to 45.8 µM) | 0.5 to 1 (≈ 0.716 to 1.43 µM) | 0.5 to 1 (≈ 0.716 to 1.43 µM) | 2 (≈ 2.86 µM) | 32 to 64 (≈ 45.8 to 91.6 µM) | 2 (≈ 2.86 µM) | 2 to 8 (≈ 2.86 to 11.4 µM) | Active | Active | –
O=C(O)c1cn(C2CC2)c2cc(N3CCN(CCCn4cc(CNc5ccc([N+](=O)[O-])c6nonc56)nn4)CC3)c(F)cc2c1=O | 32 (≈ 50.6 µM) | 32 to 64 (≈ 50.6 to 101 µM) | 8 (≈ 12.6 µM) | 32 to 64 (≈ 50.6 to 101 µM) | 8 to 16 (≈ 12.6 to 25.3 µM) | 0.06 to 0.125 (≈ 0.0948 to 0.198 µM) | 0.125 to 0.25 (≈ 0.198 to 0.395 µM) | 1 to 4 (≈ 1.58 to 6.32 µM) | 32 to 64 (≈ 50.6 to 101 µM) | 8 (≈ 12.6 µM) | 4 (≈ 6.32 µM) | Active | Not Active | Active
